A short description of data set [1]: Pharmacokinetic study in ICR. The format is in vivo, mice. Conditions: for improvement in plasma exposure (AUClast) compared to niclosamide: ICR (CD-1) mice, oral 30 mg/kg; for conversion of prodrug to parent compound 21: mice plasma after single-dose administration. In a few lines:
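Mice (N = 3 per group) fasted 12 h before dosing. Test compound given in DMSO/0.5% HMPC (5/95, v/v), 30 mg/kg orally or 2.5 mg/kg intravenously. Femoral-vein blood taken at 0.25, 0.5, 1, 2, 4, 8 and 24 h. […] analysed by LC-MS/MS for prodrug and parent. Mole correction applied for prodrug dosing; AUClast derived.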

The nature of data set [2]: Metabolic stability in mouse liver microsomes. The format is in vitro ADME. The conditions noted are these: pH 7.4. In a few lines:
(§1)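 Microsomes at 0.33 mg/mL final in 0.1 M Tris pH 7.4 with 5 mM MgCl2, 0.01% DMSO and 0.005% BSA. Test compound at 1 μM final. Preincubated 10 min at 37 °C, then started with NADPH (1 mM final). Aliquots taken at 0, 7, 17, 30 and 60 min and quenched with cold methanol. After centrifugation, parent compound quantified by LC-MS/MS; half-life reported in min.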

A short description of data set [3]: Metabolic stability in human liver microsomes. Type of data set: in vitro ADME. Conditions: pH 7.4. In outline: as §1
A short description of a further data set: Sub-acute toxicity study. The format is in vivo, ICR mice. In a few lines:
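Male mice of 18–20 g in four groups of ten: one control group and three oral groups at 50, 100 and 200 mg/kg, dosed once daily for ten days. Body weight, food intake and behaviour checked daily. Animals fasted before dissection. Heart, liver, spleen, lung, kidney and administration site collected for organ weight and histology.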

The test system of another data set is SKP2. The data set can be described thus: Western blot assay, SKP2 level in Vero-E6 cells. The format is cell-based. The conditions noted are these: 16 h.
The subject of another data set is BECN1. Nature of the data set: Western blot assay, BECN1. The conditions noted are these: Vero-E6 cells. The format is cell-based.

For the molecule `O=C(Nc1ccc(C(F)(F)F)cc1)c1cc(Cl)c(F)cc1O` [Compound 19, 5-Chloro-4-fluoro-2-hydroxy-N-(4-(trifluoromethyl)phenyl)benzamide], the “improvement in plasma exposure (AUClast) compared to niclosamide” value in data set [1] was 3.19 fold.

Consider `O=C(Nc1ccc(OC(F)(F)F)cc1)c1cc(Cl)c(F)cc1O` [Compound 21, 5-Chloro-4-fluoro-2-hydroxy-N-(4-(trifluoromethoxy)phenyl)benzamide], for which, in data set [1], the “improvement in plasma exposure (AUClast) compared to niclosamide” value amounted to 10.84 fold. For the same molecule, the half-life at 1 µM in data set [2] worked out at 22.6 min; in data set [3] it was 120 min. For the same molecule, the tolerability entry in “Sub-acute toxicity study” (ICR mice, oral dosage up to 200 mg/kg, ten days) is “well tolerated”. In “Sub-acute toxicity study” (male ICR mice, 50, 100, 200 mg/kg once a day for ten days), the “changes in body weight, organ weight, or tissue histology” value is given as “No significant changes”. Besides, the mortality entry in the data set “Sub-acute toxicity study” (male ICR mice, 50, 100, 200 mg/kg once a day, 10 days observation) was “No mortality”. Moreover, the “level of SKP2” value with SKP2 is recorded as “reduced”. Further, the “levels of BECN1” value in the data set with BECN1 (3 μM and 1 μM) is recorded as “slightly increased”; in the data set on BECN1 (10 μM, vs control group), “higher than the control group”.

With `CC(C)C(=O)Oc1cc(F)c(Cl)cc1C(=O)Nc1ccc(OC(F)(F)F)cc1` [Compound 24, 4-Chloro-5-fluoro-2-((4-(trifluoromethoxy)phenyl)carbamoyl)phenyl isobutyrate], in data set [1], the “conversion of prodrug to parent compound 21” value (“conversion of prodrug” for short) is “rapidly hydrolyze to compound 21”.

Take `CC(=O)Oc1cc(F)c(Cl)cc1C(=O)Nc1ccc(OC(F)(F)F)cc1` [Compound 25, 4-Chloro-5-fluoro-2-((4-(trifluoromethoxy)phenyl)carbamoyl)phenyl acetate]: in data set [1], the “conversion of prodrug” value is on record as “rapidly hydrolyze to compound 21”.

`C[C@H](N)C(=O)Oc1cc(F)c(Cl)cc1C(=O)Nc1ccc(OC(F)(F)F)cc1.Cl` [Compound 26, 4-Chloro-5-fluoro-2-((4-(trifluoromethoxy)phenyl)carbamoyl)phenyll-alaninate monohydrochloride]: the “conversion of prodrug” value in data set [1] is recorded as “barely transforms to parent compound 21”.

Take `O=C(Nc1ccc([N+](=O)[O-])cc1Cl)c1cc(Cl)ccc1O` [NIC, niclosamide, reference compound]: the half-life at 1 µM is 5.86 min in data set [2] and 13.3 min in data set [3]. For the same molecule, in the data set with SKP2, the “level of SKP2” value was “reduced”. Further, in the data set with BECN1 (10 μM, vs control group), the “levels of BECN1” value is “higher than the control group”.

Values taken from PMC10073089 (European Journal of Medicinal Chemistry, 2023).
